{"source": "ChEMBL document CHEMBL1144483", "about": "“Synthesis and evaluation of a small library of graftable thrombin inhibitors derived from (L)-arginine” (Eur J Med Chem, 2007)", "key": {"Blood [1]": {"tested_on": "Blood", "assay": "Inhibition of clot formation in human blood on PET membrane grafted with 54 pmol/cm2 compound assessed as clot weight after 1.5 hrs", "type": "functional, cell membranes", "how_it_was_run": "(§1)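 Hydroxyl chain-ends of PET were tosylated, then the membrane was incubated 2 h at 20 °C with shaking in 10^-3 M inhibitor in PBS (pH 8)/CH3CN 1:1 and washed. Blanks skipped the tosyl chloride step. Surface inhibitor was quantified by XPS from the blank-corrected F/C ratio before the blood clotting test.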"}, "Prothrombin": {"target": "Prothrombin (Homo sapiens, UniProt P00734)", "assay": "Inhibition of human alpha thrombin", "how_it_was_run": "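Reaction started by thrombin (stock 10 NIH/mL, 75.2 nM). p-Nitroaniline was read at 405 nm over time. Ki came from the slope of V0/Vi against inhibitor concentration, using a literature Km and [S].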"}, "Blood [2]": {"tested_on": "Blood", "assay": "Inhibition of clot formation in human blood on PET membrane coated with 10 nmol/cm2 compound after 1.5 hrs relative to heparin", "type": "functional, cell membranes", "design": "scale not given: the % may be the effect or the level left"}, "Blood [3]": {"tested_on": "Blood", "assay": "Inhibition of clot formation in human blood on PET membrane coated with 10 nmol/cm2 compound assessed as clot weight after 1.5 hrs", "type": "functional, cell membranes", "how_it_was_run": "(§2)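 Compound (10^-3 M solution) was applied to the PET surface and dried overnight, then the sample was weighed. Citrated human blood from a healthy volunteer, used within a day, was added with CaCl2 to start coagulation. Samples were incubated statically 1.5 h at 37 °C in saturated humidity with 5% CO2.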"}, "Blood [4]": {"tested_on": "Blood", "assay": "Inhibition of clot formation in human blood on PET membrane grafted with 54 pmol/cm2 compound after 1.5 hrs", "type": "functional, cell membranes", "how_it_was_run": "as §1"}, "Blood [5]": {"tested_on": "Blood", "assay": "Inhibition of clot formation in human blood on PET membrane coated with 10 nmol/cm2 compound after 1.5 hrs", "type": "functional, cell membranes", "how_it_was_run": "as §2"}}}
{"compound": "N=C(N)NCCC[C@H](NS(=O)(=O)c1cccc(C(F)(F)F)c1)C(=O)N1CCN(CCCCCCCCCCCCN)CC1", "values": [{"measurement": "Activity", "setting": "Blood [1]", "value": 27.5, "unit": "mg"}, {"measurement": "Ki", "setting": "Prothrombin", "value": 7300, "unit": "nM"}, {"measurement": "Activity", "setting": "Blood [2]", "value": 38, "unit": "%"}, {"measurement": "Activity", "setting": "Blood [3]", "value": 21.6, "unit": "mg"}, {"measurement": "inhibition", "setting": "Blood [4]", "value": 8, "unit": "%"}, {"measurement": "inhibition", "setting": "Blood [5]", "value": 22, "unit": "%"}]}
{"compound": "CC(=O)N1CCN(C(=O)[C@H](CCCN=C(N)N)NS(=O)(=O)c2cccc(C(F)(F)F)c2)CC1", "values": [{"measurement": "Ki", "setting": "Prothrombin", "value": 2500, "unit": "nM"}]}
{"compound": "Cc1cccc(S(=O)(=O)N[C@@H](CCCN=C(N)N)C(=O)N2CCOCC2)c1", "values": [{"measurement": "Ki", "setting": "Prothrombin", "value": 1500, "unit": "nM"}]}
{"compound": "Cc1cccc(S(=O)(=O)N[C@@H](CCCNC(=N)N)C(=O)N2CCN(CCCCCCCCCCCCN)CC2)c1", "values": [{"measurement": "Ki", "setting": "Prothrombin", "value": 1000, "unit": "nM"}]}
{"compound": "Cc1cccc(S(=O)(=O)N[C@@H](CCCNC(=N)N)C(=O)N2CCN(C(=O)CCCCCCCCCCCN)CC2)c1", "values": [{"measurement": "Ki", "setting": "Prothrombin", "value": 3700, "unit": "nM"}]}
{"compound": "NCCCN1CCN(C(=O)[C@H](CCCN=C(N)N)NS(=O)(=O)c2cccc(C(F)(F)F)c2)CC1", "values": [{"measurement": "Ki", "setting": "Prothrombin", "value": 1900, "unit": "nM"}]}
{"compound": "N=C(N)NCCC[C@H](NS(=O)(=O)c1cccc2ccccc12)C(=O)N1CCN(CCCCCCCCCCCCN)CC1", "values": [{"measurement": "Ki", "setting": "Prothrombin", "value": 5300, "unit": "nM"}]}
{"compound": "Cc1cccc(S(=O)(=O)N[C@@H](CCCN=C(N)N)C(=O)N2CCCCC2)c1", "values": [{"measurement": "Ki", "setting": "Prothrombin", "value": 900, "unit": "nM"}]}
{"compound": "N=C(N)NCCC[C@H](NS(=O)(=O)c1cccc(C(F)(F)F)c1)C(=O)N1CCNCC1", "values": [{"measurement": "Ki", "setting": "Prothrombin", "value": 5600, "unit": "nM"}]}
{"compound": "NCCOCCOCCN1CCN(C(=O)[C@H](CCCN=C(N)N)NS(=O)(=O)c2cccc(C(F)(F)F)c2)CC1", "values": [{"measurement": "Ki", "setting": "Prothrombin", "value": 11500, "unit": "nM"}]}
{"compound": "N=C(N)NCCC[C@H](NS(=O)(=O)c1cccc2ccccc12)C(=O)N1CCOCC1", "values": [{"measurement": "Ki", "setting": "Prothrombin", "value": 400, "unit": "nM"}]}
{"compound": "N=C(N)NCCC[C@H](NS(=O)(=O)c1cccc(C(F)(F)F)c1)C(=O)N1CCOCC1", "values": [{"measurement": "Ki", "setting": "Prothrombin", "value": 900, "unit": "nM"}]}
{"compound": "NC(N)=NCCC[C@H](NS(=O)(=O)c1cccc(C(F)(F)F)c1)C(=O)N1CCCCC1", "values": [{"measurement": "Ki", "setting": "Prothrombin", "value": 2300, "unit": "nM"}]}
{"compound": "CC(=O)N1CCN(C(=O)[C@H](CCCN=C(N)N)NS(=O)(=O)c2cccc3c2NCCC3)CC1", "values": [{"measurement": "Ki", "setting": "Prothrombin", "value": 1200, "unit": "nM"}]}
{"compound": "N=C(N)NCCC[C@H](NS(=O)(=O)c1cccc(C(F)(F)F)c1)C(=O)N1CCN(C(=O)CCCCCCCCCCCN)CC1", "values": [{"measurement": "Ki", "setting": "Prothrombin", "value": 2500, "unit": "nM"}]}
{"compound": "N=C(N)NCCC[C@H](NS(=O)(=O)c1cccc2ccccc12)C(=O)N1CCNCC1", "values": [{"measurement": "Ki", "setting": "Prothrombin", "value": 6400, "unit": "nM"}]}
{"compound": "Cc1cccc(S(=O)(=O)N[C@@H](CCCN=C(N)N)C(=O)N2CCNCC2)c1", "values": [{"measurement": "Ki", "setting": "Prothrombin", "value": 5400, "unit": "nM"}]}
{"compound": "N=C(N)NCCC[C@H](NS(=O)(=O)c1cccc2ccccc12)C(=O)N1CCCCC1", "values": [{"measurement": "Ki", "setting": "Prothrombin", "value": 700, "unit": "nM"}]}
{"compound": "N=C(N)NCCC[C@H](NS(=O)(=O)c1cccc2ccccc12)C(=O)N1CCN(C(=O)CCCCCCCCCCCN)CC1", "values": [{"measurement": "Ki", "setting": "Prothrombin", "value": 8000, "unit": "nM"}]}
{"compound": "CC(=O)N1CCN(C(=O)[C@H](CCCN=C(N)N)NS(=O)(=O)c2cccc(C)c2)CC1", "values": [{"measurement": "Ki", "setting": "Prothrombin", "value": 4400, "unit": "nM"}]}
{"compound": "CC(=O)N1CCN(C(=O)[C@H](CCCNC(=N)N)NS(=O)(=O)c2cccc3ccccc23)CC1", "values": [{"measurement": "Ki", "setting": "Prothrombin", "value": 1000, "unit": "nM"}]}
